Results from different studies.
Protocols differ between the studies behind these lines.
Target: Calcium/calmodulin-dependent protein kinase type 1D (CAMK1D, Homo sapiens, UniProt Q8IU85)

| SMILES | assay | setting | remaining binding [%] |
| --- | --- | --- | --- |
| C[C@@H]1CCN(c2nccc(-c3cnn4ncccc34)n2)C1 | binding | 1 µM | 86 |
| N#Cc1ccc(Nc2ccc3[nH]c(=O)[nH]c3c2)c(Cl)c1 | cell-free assay, competition with immobilised ligand | 1 µM | 92 |
| c1cnn2ncc(-c3ccnc(N4CCC45COC5)n3)c2c1 | binding | 1 µM | 89 |
| O=C(O)[C@H]1[C@H](Cn2nnc3ccccc3c2=O)CC[C@@H]1C(=O)c1ccc(OCCC2CCOCC2)cc1 | cell-free assay, competition with immobilised ligand | 1 µM | 96 |
| CC1CCCN1c1nccc(-c2cnn3ncccc23)n1 (stereo not shown) | binding | 1 µM | 100 |
| Cc1cnc(Nc2ccc(C(=O)N3CCC(N4CCCC4)CC3)cc2)nc1-c1cc2ccccc2s1 | binding, competition with immobilised ligand | 1 µM | 8.3 |
| Nc1ncc2c(n1)-c1c([nH]c3ccc(C#CC4CC4)cc13)CCCC2 | binding, competition with immobilised ligand | 1 µM | 100 |
| COc1ncc2cc3ccccc3nc2c1C#N | cell-free assay, competition with immobilised ligand | 5 µM | 98 |
| C=CC(=O)N1CCC(C(=O)NCC(=O)N2CCN(c3nc(-c4cnc(N)nc4C(F)F)nc(N4CCOCC4)n3)CC2)CC1 | binding, competition with immobilised ligand | 1 µM | 100 |
| COc1cnc(Nc2cccc(S(N)(=O)=O)c2)nc1N1CCN(c2ccccc2)CC1 | binding, competition with immobilised ligand | 1 µM | 100 |
| N[C@H]1CCN(c2nccc(-c3cnn4ncccc34)n2)C1 | binding | 1 µM | 91 |
| CN([C@@H]1CCc2c(CC(=O)O)c3cc(S(C)(=O)=O)ccc3n2C1)S(=O)(=O)c1ccc(F)cc1 | cell-free assay, competition with immobilised ligand | 1 µM | 99 |
| O=C(Nc1c[nH]nc1C(=O)NC1CCNCC1)c1cc(F)cc(F)c1 | binding, competition with immobilised ligand | 1 µM | 100 |
| O=C(NS(=O)(=O)c1ccc(NCC2CCOCC2)c([N+](=O)[O-])c1)c1ccc(N2CCN(Cc3ccc(C(F)(F)F)cc3-c3ccc(Cl)cc3)CC2)cc1Oc1cnc2[nH]ccc2c1 | cell-free assay, competition with immobilised ligand | 1 µM | 92 |
| O=C(NCCCN1CCOCC1)c1ccc(Nc2ncc(Cl)c(-c3ccc(Cl)s3)n2)cc1 | binding, competition with immobilised ligand | 1 µM | 44 |
| O=C(N[C@H]1CCCCC/C=C\C2C[C@@]2(C(=O)O)NC(=O)[C@@H]2C[C@@H](Oc3ccncc3)CN2C1=O)OC1CCCC1 (stereo partly shown) | cell-free assay, competition with immobilised ligand | 1 µM | 94 |
| CN(c1nccc(-c2cnn3ncccc23)n1)C1CC1 | binding | 1 µM | 100 |
| CNC(=O)[C@@H]1CC[C@@H](n2c(-c3ccc4cnccc4c3)nc3ccc(C(=O)NCc4cccc(C(N)=O)c4)cc32)C1 | binding, competition with immobilised ligand | 1 µM | 100 |
| CN(C)c1ncc(F)c(-c2cnn3ncccc23)n1 | binding | 1 µM | 78 |
| CCc1ccccc1C(=O)Nc1n[nH]c2c(C)c(F)c(C3C(C#N)=C(C)N(C)C(C)=C3C#N)cc12 | cell-free assay, competition with immobilised ligand | 1 µM | 87 |
| O=C(c1ccc(Nc2ncc(Cl)c(-c3ccc(Cl)s3)n2)cc1)N1CCC(N2CCCC2)CC1 | binding, competition with immobilised ligand | 1 µM | 22 |
| COc1ccnn2ncc(-c3ccnc(N(C)C)n3)c12 | binding | 1 µM | 100 |
